Assay results reported in paper PMC10731006 (Heliyon, 2023).
Values after ≈ are worked out from the molar mass of the structure shown. Like-named read-outs stand apart in the source and are kept apart here.

What was measured:
[1] = test system: human dermal fibroblast (HDF, human dermal cell line); assay: MTT cytotoxicity assay, normal cells; type: cell-based; details: read-out: IC50 HDF
Summary of the method: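 Human dermal fibroblasts were maintained in DMEM with 10% FCS, 2 mM L-glutamine and 1% penicillin-streptomycin (37 °C, 5% CO2). They were seeded at 1 × 10^4 cells/ml, allowed to adhere overnight, then treated 96 h with serially diluted test compound (six final levels, 1–600) beside DMSO-matched vehicle and cisplatin controls. Then MTT 5 mg/ml was added for 4 h, formazan taken up in DMSO, and absorbance read at 540 nm, in triplicate. IC50 was fitted.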

[2] = test system: HDF, U87, MCF-7 and A549 cells; assay: Morphological analysis; type: cell-based, human; details: 96 h, treatment at the respective IC50 for each cell line
Summary of the method: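 HDF, U87, MCF-7 and A549 cells were seeded at 1 × 10^4 cells/ml in flat-bottom plates and adhered overnight. They were then treated 96 h with test compound serially diluted in medium (final 1–600 μM/ml). Controls were untreated and DMSO-matched wells, plus cisplatin at 1–100 μM/mL. Cells were fixed in ice-cold methanol for 30 min at 4 °C, stained with hematoxylin, and viewed by inverted light microscopy.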

[3] = test system: breast cancer (MCF7) cells; assay: MTT cytotoxicity assay, MCF7; type: cell-based, human; details: for SI MCF-7 (selectivity index): IC50 in HDF / IC50 in MCF-7, 96 h; for IC50: read-out: IC50 MCF-7
Summary of the method: (§1)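 Cells were grown in RPMI 1640 with 10% FCS, 2 mM L-glutamine and 1% penicillin-streptomycin at 37 °C under 5% CO2. They were seeded at 1 × 10^4 cells/ml, left overnight to adhere, and exposed 96 h to test compound diluted in medium (six final levels, 1–600), with DMSO-matched and cisplatin controls. MTT at 5 mg/ml was added for 4 h, formazan dissolved in DMSO, and A540 read, in triplicate. IC50 was fitted from the data. SI = IC50 in HDF / IC50 in this line.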

[4] = test system: non-small cell lung cancer (A549) cells; assay: MTT cytotoxicity assay, A549; type: cell-based, human; details: for SI A549 (selectivity index): IC50 in HDF / IC50 in A549, 96 h; for IC50: read-out: IC50 A549
Summary of the method: as §1

[5] = test system: glioblastoma (U-87 MG) cells; assay: MTT cytotoxicity assay, U-87 MG; type: cell-based, human; details: for SI U87 (selectivity index): IC50 in HDF / IC50 in U87, 96 h; for IC50: read-out: IC50 U87
Summary of the method: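 U-87 MG cells were cultured in DMEM with 10% FCS, 2 mM L-glutamine and 1% penicillin-streptomycin at 37 °C, 5% CO2. Seeding was 1 × 10^4 cells/ml; after overnight adherence, test compound diluted in medium (six final levels, 1–600) was applied for 96 h alongside DMSO-matched and cisplatin controls. Read-out: MTT 5 mg/ml for 4 h, DMSO solubilisation, A540, in triplicate, IC50 fitted. SI = IC50 in HDF / IC50 in U87.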

[6] = test system: Pseudomonas aeruginosa (ATCC 13048); assay: Micro-broth dilution assay; type: cell-based; details: ATCC13048, read-out: MIC PA
[7] = test system: Pseudomonas aeruginosa (ATCC 13048); assay: Agar diffusion test, P. aeruginosa; type: cell-based; details: ATCC13048, read-out: Zone of inhibition PA
[8] = DPPH radical scavenging assay
[9] = test system: Staphylococcus aureus (ATCC 10145); assay: Micro-broth dilution assay; type: cell-based; details: ATCC10145, read-out: MIC SA
[10] = test system: Bacillus cereus (ATCC 11778); assay: Agar diffusion test, B. cereus; type: cell-based; details: ATCC11778, read-out: Zone of inhibition BC
[11] = test system: Gram-positive and Gram-negative bacterial test strains; assay: Antibacterial activity, whole panel of test strains; type: cell-based; details: agar diffusion
Summary of the method: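 Disc diffusion followed CLSI (2012). Test compound at 10, 50 and 100 μg/disc was loaded on 6-mm blank filter discs laid on Mueller Hinton agar seeded at 10^6 cells/ml. Strains were S. aureus ATCC 10145, B. cereus ATCC 11778, B. subtilis ATCC 6633, P. aeruginosa ATCC 13048 and E. coli ATCC 25922. Inhibition zones were recorded.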

[12] = test system: Escherichia coli (ATCC 25922); assay: Agar diffusion test, E. coli; type: cell-based; details: ATCC25922, read-out: Zone of inhibition EC
[13] = test system: cancer cell lines (U87, MCF-7 and A549) compared to normal cells (HDF); assay: MTT cytotoxicity, cancer cell lines compared to normal cells; type: cell-based, human; details: 96 h treatment
Summary of the method: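 A549 and MCF7 grown in RPMI 1640, HDF and U87 in DMEM, each with 10% FCS, 2 mM L-glutamine, 1% pen-strep, 37 °C, 5% CO2. Cells at 1 × 10^4 cells/ml were adhered overnight, then exposed 96 h to test compound (final 1–600 […] in medium). Controls were blank, untreated, DMSO-matched and cisplatin (1–100 μM/mL). MTT 5 mg/ml for 4 h; DMSO-solubilised formazan read at 540 nm, triplicate. IC50 from curve fitting; selectivity index = HDF IC50 / cancer-line IC50.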

[14] = test system: Bacillus cereus (ATCC 11778); assay: Micro-broth dilution assay; type: cell-based; details: ATCC11778, read-out: MIC BC
[15] = ABTS radical scavenging assay
[16] = test system: Escherichia coli (ATCC 25922); assay: Micro-broth dilution assay; type: cell-based; details: ATCC25922, read-out: MIC EC
B. subtilis (ATCC 6633) = assay: Micro-broth dilution assay; type: cell-based; details: Bacillus subtilis, ATCC6633, read-out: MIC BS
[17] = test system: Staphylococcus aureus (ATCC 10145); assay: Agar diffusion test, S. aureus; type: cell-based; details: ATCC10145, read-out: Zone of inhibition SA

Compound: N.N.[Cl][Pt][Cl] [Cisplatin, reference compound]
- IC50 ([1]; MTT, 96 h treatment): 40.9 ± 5.4 µM
- morphological changes of treated cancer cells [2]: became rounded and separated from each other, shrank, and underwent nuclear condensation
- SI MCF-7 (selectivity index) [3]: 1.5
- IC50 ([3]; MTT, 96 h treatment): 26.9 ± 4.7 µM
- SI A549 (selectivity index) [4]: 1.3
- IC50 ([4]; MTT, 96 h treatment): 30.4 ± 5.2 µM
- SI U87 (selectivity index) [5]: 1.5
- IC50 ([5]; MTT, 96 h treatment): 28.3 ± 5.3 µM

Compound: COC(=O)c1cn(C2CC2)c2cc(N3CCN(C(=O)c4c(C)nnn4-c4ccc(Cl)cc4)CC3)c(F)cc2c1=O [Compound 6c, methyl 7-(4-(1-(4-chlorophenyl)-4-methyl-1H-1,2,3-triazole-5-carbonyl)piperazin-1-yl)-1-cyclopropyl-6-fluoro-4-oxo-1,4-dihydroquinoline-3-carboxylate]
- MIC [6]: 500 µg/mL (≈ 885 µM)
- zone of inhibition at 100 µg/disc [7]: 12.3 ± 0.6 mm
- zone of inhibition at 300 µg/disc [7]: 14.6 ± 0.6 mm
- zone of inhibition at 500 µg/disc [7]: 16.3 ± 0.6 mm
- IC50 ([1]; Homo sapiens, Fibroblast, 96 h): 294 ± 11.4 µM
- IC50 ± SD, DPPH [8]: 43.1 ± 1.8 µg/mL (≈ 76.3 µM)
- % inhibition ±SD, DPPH ([8]; 10 μg/ml): 24.6 ± 1.8%
- % inhibition ±SD, DPPH ([8]; 25 μg/ml): 31.7 ± 0.3%
- % inhibition ±SD, DPPH ([8]; 50 μg/ml): 52.2 ± 0.2%
- % inhibition ±SD, DPPH ([8]; 100 μg/ml): 71.4 ± 0.7%
- MIC [9]: > 500 µg/mL
- zone of inhibition at 100 µg/disc [10]: 12.7 ± 0.6 mm
- zone of inhibition at 300 µg/disc [10]: 13.7 ± 1.1 mm
- zone of inhibition at 500 µg/disc [10]: 15.3 ± 0.7 mm
- IC50 ([3]; Homo sapiens, MCF7, 96 h): 61.6 ± 11.1 µM
- SI MCF-7 (selectivity index) [3]: 4.8
- IC50 ([4]; Homo sapiens, A549, 96 h): 239 ± 7.9 µM
- SI A549 (selectivity index) [4]: 1.2
- inhibition zones, range over susceptible strains [11]: 13 to 16 mm
- zone of inhibition at 100 µg/disc [12]: 11.3 ± 0.7 mm
- zone of inhibition at 300 µg/disc [12]: 13.6 ± 1.2 mm
- zone of inhibition at 500 µg/disc [12]: 14.6 ± 0.3 mm
- cytotoxic / anti-proliferative activity in words [13]: significant cytotoxic activity against only U-87 and MCF-7 cancer cell lines
- MIC [14]: 500 µg/mL (≈ 885 µM)
- IC50 ± SD, ABTS [15]: 35.1 ± 2.0 µg/mL (≈ 62.1 µM)
- % inhibition ±SD, ABTS ([15]; 5 μg/ml): 14.8 ± 0.6%
- % inhibition ±SD, ABTS ([15]; 10 μg/ml): 33.3 ± 0.8%
- % inhibition ±SD, ABTS ([15]; 25 μg/ml): 42.7 ± 0.4%
- % inhibition ±SD, ABTS ([15]; 50 μg/ml): 59.8 ± 0.3%
- % inhibition ±SD, ABTS ([15]; 100 μg/ml): 65.7 ± 0.1%
- IC50 ([5]; Homo sapiens, U-87 MG, 96 h): 12.3 ± 5.5 µM
- SI U87 (selectivity index) [5]: 23.9
- MIC [16]: > 500 µg/mL
- MIC (B. subtilis (ATCC 6633)): > 500 µg/mL
- zone of inhibition at 100 µg/disc [17]: 10.6 ± 1.2 mm
- zone of inhibition at 300 µg/disc [17]: 12.3 ± 0.6 mm
- zone of inhibition at 500 µg/disc [17]: 13.3 ± 0.3 mm

Compound: COC(=O)c1cn(C2CC2)c2cc(N3CCN(C(=O)c4c(C)nnn4-c4ccc(C(F)(F)F)cc4)CC3)c(F)cc2c1=O [Compound 6d, methyl 7-(4-(1-(4-trifluoromethylphenyl)-4-methyl-1H-1,2,3-triazole-5-carbonyl)piperazin-1-yl)-1-cyclopropyl-6-fluoro-4-oxo-1,4-dihydroquinoline-3-carboxylate]
- MIC [6]: 500 µg/mL (≈ 835 µM)
- zone of inhibition at 100 µg/disc [7]: 11.7 ± 0.6 mm
- zone of inhibition at 300 µg/disc [7]: 13 ± 0.3 mm
- zone of inhibition at 500 µg/disc [7]: 13.3 ± 0.6 mm
- IC50 ([1]; Homo sapiens, Fibroblast, 96 h): 425 ± 18.5 µM
- IC50 ± SD, DPPH [8]: 58.8 ± 1.7 µg/mL (≈ 98.2 µM)
- % inhibition ±SD, DPPH ([8]; 5 μg/ml): 13.8 ± 0.2%
- % inhibition ±SD, DPPH ([8]; 10 μg/ml): 26.0 ± 0.9%
- % inhibition ±SD, DPPH ([8]; 25 μg/ml): 42.1 ± 0.6%
- % inhibition ±SD, DPPH ([8]; 50 μg/ml): 46.2 ± 0.3%
- % inhibition ±SD, DPPH ([8]; 100 μg/ml): 68.7 ± 0.1%
- MIC [9]: 500 µg/mL (≈ 835 µM)
- zone of inhibition at 100 µg/disc [10]: 9.6 ± 1.2 mm
- zone of inhibition at 300 µg/disc [10]: 11 mm
- zone of inhibition at 500 µg/disc [10]: 13.3 ± 0.6 mm
- IC50 ([3]; Homo sapiens, MCF7, 96 h): 124 ± 10.6 µM
- SI MCF-7 (selectivity index) [3]: 3.4
- IC50 ([4]; Homo sapiens, A549, 96 h): 308 ± 12.1 µM
- SI A549 (selectivity index) [4]: 1.4
- inhibition zones, range over susceptible strains [11]: 12–14 mm
- zone of inhibition at 100 µg/disc [12]: 8.3 ± 1.5 mm
- zone of inhibition at 300 µg/disc [12]: 10.3 ± 0.7 mm
- zone of inhibition at 500 µg/disc [12]: 12.6 ± 0.7 mm
- cytotoxic / anti-proliferative activity in words [13]: significant cytotoxic activity against only U-87 and MCF-7 cancer cell lines
- MIC [14]: > 500 µg/mL
- IC50 ± SD, ABTS [15]: 31.7 ± 1.9 µg/mL (≈ 53 µM)
- % inhibition ±SD, ABTS ([15]; 5 μg/ml): 21.1 ± 1.0%
- % inhibition ±SD, ABTS ([15]; 10 μg/ml): 33.7 ± 0.7%
- % inhibition ±SD, ABTS ([15]; 25 μg/ml): 42.8 ± 0.3%
- % inhibition ±SD, ABTS ([15]; 50 μg/ml): 61.6 ± 0.6%
- % inhibition ±SD, ABTS ([15]; 100 μg/ml): 66.5 ± 0.6%
- IC50 ([5]; Homo sapiens, U-87 MG, 96 h): 3.82 ± 2.9 µM
- SI U87 (selectivity index) [5]: 111.4
- MIC [16]: > 500 µg/mL
- MIC (B. subtilis (ATCC 6633)): > 500 µg/mL
- zone of inhibition at 100 µg/disc [17]: 10.3 ± 0.6 mm
- zone of inhibition at 300 µg/disc [17]: 12.3 ± 0.6 mm
- zone of inhibition at 500 µg/disc [17]: 14.6 ± 1.2 mm
